Bioassay records from PubChem.
Compounds with a hit are over-represented: about 3.2% of the library has one in this group of screens.
FAK blocker: blocks human focal adhesion kinase activity; AID 727; biochemical FAK kinase activity assay; 0.84% of 97,000 active; Q05397; inhibition, %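 (tested at 7 µM)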;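 further: 0% = DMSO and 100% = reference compound high control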
PLK1 inh: PLK1 (human) kinase inhibition; P53350; recombinant PLK1 kinase, TR-FRET peptide phosphorylation; inhibition, % at 10 µM; 0.53% of 97,000 active; AID 619;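 active means inhibition of 50% or more in the single-concentration screen; inactive means inhibition below 50%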;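 further: 0% = DMSO max control and 100% = H-89 dihydrochloride min control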
EphB4 ephrin blk: antagonists of human EphB4-ephrin-B2 interaction; 0.15% of 97,000 active; P54760; AID 720; EphB4 LBD / TNYL-RAW-Alexa532 peptide, fluorescence polarization; inhibition, % at 7 µM;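 active means inhibition above the screen-wide mean inhibition plus 3 SD, cut at about 15% in these data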;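 further: 0% = DMSO wells and 100% = excess unlabeled TNYL-RAW peptide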
Plk1 PBD FP: blocks phosphopeptide binding to human Plk1 polo box domain | Plk1 PBD phosphopeptide binding, fluorescence polarization | inhibition, %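 (tested at about 20 µM)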 | 0.13% of 97,000 active; in the data active means inhibition above about 34%, passing the limit was not always enough
hDAT+cocaine: modulates human dopamine transporter uptake under cocaine. Q01959. LLC-PK1 hDAT cells, [14C]-dopamine uptake with cocaine IC80; actives deviate in either direction. B-score at 10 µM. 1.3% of 110,000 active. AID 449768;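 active means Z score or B-score, a plate-position-corrected score, falls beyond the plate's 99.7% confidence bounds, in either direction; inactive means both scores lie inside the 99.7% bounds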;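 further: scored against the spread of the other compound wells on the same plate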
Rev-RRE block: HIV Rev-RRE protein-RNA interaction inhibition. 0.79% of 97,000 active. Rev peptide-RRE RNA binding, FRET. inhibition, % at 8 µM. P05866. AID 704;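 active means inhibition above the screen-wide mean plus 3 SD, cut at about 35% in these data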;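 further: 0% = median DMSO wells and 100% = median Neomycin B control wells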
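Test system: labelled RRE RNA duplex and labelled Rev peptide. Times: 5 min compound–RNA preincubation, then 15 min with peptide, 25 °C. Doses: single-dose 8 µM. Measured by: FRET, excitation 480 nm, emission 540 nm donor and 671 nm acceptor. Measure: % inhibition of FRET ratio versus controls.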
FAK inh confirm: FAK (human) inhibition confirmed | shares compounds with FAK blocker | FAK kinase biochemical inhibition assay | inhibition, % at 7 µM | 28% of 750 active
Numbers without * were called inactive; / = no result shown; [ ] = dose if it differs, or a comment. Unless noted, no stated cut-off is given here; in the data, active means inhibition above about 19%; inactive means the rest.

SMILES	FAK blocker	PLK1 inh	EphB4 ephrin blk	Plk1 PBD FP	hDAT+cocaine	Rev-RRE block	FAK inh confirm
COC(=O)c1ccc2c(c1)C(C)(C)C(/C=C/c1ccc(OC)c(OC)c1OC)=[N+]2C	5.1	-15.1	-4.6	-2.4	1.77	30.7	/
COc1ccc2[nH]c(=O)c(CN(C(=O)c3ccccn3)C3CCCCC3)cc2c1	-0.3	-7.9	-9.9	-17.3	0.246	4.7	/
C=CCn1c(SCC(=O)N2CCCC2)nc2scc(-c3cccs3)c2c1=O	40.5*	11.3	-6.3	-6.9	/	-0.1	30.5*
CC(=O)CSc1nc(C(F)(F)F)cc(=O)n1-c1ccccc1	56.2*	-11.5	3.7	-0.7	-0.39	1.6	-2.0
O=c1oc2c3c4c(cc2s1)CCCN4CCC3	20.1*	20.7	0.4	14.2	-0.653	27.1	6.0
COc1ccc(CCNC(=O)c2cc(-c3ccc(C)cc3O)n[nH]2)cc1OC	1.0	-7.0	-4.4	3.5	0.863	4.7	/
O=C(c1ccco1)N(CCC(c1ccccc1)c1ccco1)Cc1ccco1 (stereo unspecified)	20.2*	-15.7	1.0	-10.9	-0.613	7.5	3.7
O[C@H]1COC2C1OC[C@@H]2O (stereo partly specified)	/	/	/	/	0.518	/	/
CCCSc1nc2c(cnn2-c2ccc(C)cc2)c(=O)[nH]1	22.7*	-2.8	0.6	-4.6	-0.895	3.8	9.4
COc1ccccc1Nc1nc(NCCCCO)nc(N2CCCC2)n1	/	/	/	/	0.848	/	/
Cc1ccc(NC(=O)CSc2nnc(-c3ccco3)c(-c3ccco3)n2)cc1	19.2*	-6.9	-0.4	-27.5	-0.28	2.6	1.5
COc1ccc(-n2nnnc2SCC(=O)Nc2nc3c(s2)CCCC3)cc1	23.8*	-3.0	3.1	2.3	0.0691	11.6	5.8
Cc1ccc(SCc2ccc(C(=O)NCc3ccncc3)cc2)cc1	43.3*	-3.0	3.4	12.5	-0.0487	8.7	2.7
O=c1oc(-c2ccc(Br)o2)nc2ccccc12	35.2*	-6.0	-3.1	16.0	-1.98	2.3	37.2*
O=c1[nH]c2ccccc2nc1N1CCOCC1	1.7	-7.1	6.3	-6.7	0.477	7.8	/
Cn1c(=O)[nH]c(=O)c2c1nc(Br)n2CCCSc1nc2ccccc2o1	18.8*	-5.9	-8.5	-16.2	-0.738	10.4	1.2
Cc1onc(-c2ccccc2Cl)c1C(=O)Nc1cnn(Cc2ccccc2)c1	/	/	/	/	-0.179	/	/
CCCc1c(-c2ccc(O)cc2)nn(-c2ccc(O)cc2)c1-c1ccc(O)cc1	/	/	/	/	1.09	/	/
Oc1ccc(N=Cc2ccc(O)c(O)c2)cc1	22.5*	34.7	-5.9	-19.2	1.6	-1.9	2.0
CCn1c(SCC(=O)Nc2ccccc2OC)nnc1-c1cnccn1	-3.4	-5.6	4.8	-14.8	-0.27	0.9	/
Cc1ccc(OC(=O)c2ccccc2P(=O)(O)O)cc1	50.0*	-7.2	-8.1	11.3	-0.471	10.8	43.9*
Cc1cc(C(=O)CSc2nnc(-c3cccs3)n2Cc2ccccc2)c(C)n1C	-1.2	-12.1	-3.5	-3.8	0.824	-3.5	/
O=c1c(-c2nc3ccccc3o2)c2oc3ccccc3n2c2ccccc12	23.6*	-9.1	6.1	-11.0	0.124	8.8	-0.5
CCCCn1c(/N=C/c2ccc3c(c2)OCO3)nc2ccccc21	0.6	-6.0	-2.9	11.9	0.948	3.6	/
CCOC(=O)c1sc(C)c2c1NC1(CCCCCC1)NC2=O	68.3*	-0.5	0.8	-0.9	0.166	-0.4	1.0
SMILES	FAK blocker	PLK1 inh	EphB4 ephrin blk	Plk1 PBD FP	hDAT+cocaine	Rev-RRE block	FAK inh confirm
Cc1nc2ccccc2n1CC(=O)NCc1ccccc1	2.6	1.8	2.6	-3.9	0.0738	7.5	/
CCOC(=O)N1CCC2(CC1)C(C#N)=C(N)Oc1n[nH]c(CSc3ccc(C)cc3)c12	22.2*	-9.1	9.2	-10.1	0.145	2.5	13.9
Cc1ccc(N2C(=O)[C@@H]3[C@H](C2=O)C2CCCN2[C@@H]3C(=O)c2ccccc2)cc1 (stereo partly specified)	/	/	/	/	-0.308	/	/
O=C(COc1ccccc1)Nc1nnc(-c2ccccc2)o1	4.0	-6.9	1.8	-9.7	0.0487	7.2	/
CCCCNc1oc(-c2cccs2)nc1S(=O)(=O)c1ccccc1	-1.4	-13.6	-2.2	8.3	1.46	13.1	/
COC(=O)C[C@H]1c2cc(F)ccc2S(=O)(=O)N1c1ccc(N(C)C)cc1	/	/	/	/	-0.255	/	/
O=C1c2ccccc2C(=O)C1c1nccc2ccccc12	/	/	/	/	-1.64	/	/
Cc1ccc(NC(=O)Cn2cncc2-c2ccc([N+](=O)[O-])cc2)cc1C	24.4*	-1.2	-2.9	4.7	/	2.4	9.2
O=C(Oc1ccccc1Cl)c1ccccc1P(=O)(O)O	72.2*	-8.8	0.7	-25.7	-1.35	6.4	68.4*
Cc1cccc(C)c1NC(=O)CSc1nnc(-c2ccco2)c(-c2ccco2)n1	35.4*	3.2	-3.7	3.6	0.385	-19.7	9.7
O=C(Cc1ccc(-n2c(=S)[nH]c3ccccc3c2=O)cc1)N1CCN(c2ccccc2)CC1	-0.8	-13.8	2.3	7.2	-0.0727	-2.8	/
O=C(c1ccco1)[C@@H]1[C@@H]2C(=O)N(c3ccccc3)C(=O)[C@@H]2C2c3ccccc3C=CN21 (stereo partly specified)	19.2*	-7.0	-4.1	-10.5	-0.0232	33.9	6.0
COc1ccc(C(=O)Nc2nc3ccc4nc(C)sc4c3s2)cc1	27.0*	-19.7	1.9	-9.0	2.64	-0.6	37.8*
CCOc1ccc(C)cc1S(=O)(=O)Nc1ccc(Cl)cn1	-2.8	-0.5	0.5	-11.7	-0.163	15.9	/
Cc1cc(/C=C(\C#N)C(=O)NCc2cccs2)c(C)n1-c1ccccc1F	8.2	-9.7	4.1	8.2	1.43	2.8	/
COc1ccccc1CNC(=O)COC(=O)c1cc(-c2ccco2)nc2ccccc12	44.5*	-16.7	8.0	-28.7	-0.213	1.8	23.6*
CC(C)=CC1C(C(=O)Nc2ccc(Br)cn2)C1(C)C (stereo unspecified)	26.8*	-9.4	-7.0	9.6	/	10.7	8.4
COc1ccc(N2CCN(C(=S)Nc3cc(C)cc(C)c3)CC2)cc1	-1.3	-5.5	-6.5	19.3	-0.903	-0.7	/
Cc1cccc(C)c1NC(=O)Cn1cnc2c(=O)n(C)c(=O)n(C)c21	4.2	13.7	10.6	16.4	-1.14	4.3	/
O=C(C1COc2ccccc2O1)N1CCc2ccccc21 (stereo unspecified)	24.1*	-21.8	8.7	-18.4	0.00613	-12.5	7.1
Cc1ccc(Cl)cc1NC1=C/C(=N\S(=O)(=O)c2cccs2)c2ccccc2C1=O	31.8*	-2.2	1.0	-17.2	-3.53*	4.5	22.9*
O=C1c2ccccc2C(=O)C1c1ccnc2ccccc12	50.8*	-7.5	3.9	-10.8	-1.26	9.3	33.8*
CCOC(=O)c1c(C)c(C(=O)Nc2ccccc2)c(C)n1CC	-5.9	-9.4	8.2	-14.6	/	-0.1	/
